Laboratory results: ChEMBL document CHEMBL4665651, “Design, synthesis, and biological evaluation of some novel 4-aminoquinazolines as Pan-PI3K inhibitors” (Bioorg Med Chem, 2019)

Assays:
HCT-116 = assay: Antiproliferative activity against human HCT-116 cells assessed as reduction in cell viability incubated for 72 hrs by SRB assay; format: functional, cell-based; settings: HCT-116, 72 h
A549 = assay: Antiproliferative activity against human A549 cells assessed as reduction in cell viability incubated for 72 hrs by SRB assay; format: functional, cell-based; settings: A549, 72 h
Procedure, shortened: (§1)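 Cell lines grown at 37 °C in 5% CO₂: A549 in RPMI1640, MCF-7 in DMEM, each with 10% FBS plus penicillin/streptomycin/amphotericin B. Cells exposed to a range of compound concentrations for 72 h, then TCA-fixed and SRB-stained. Growth inhibition = 100 − 100×(OD sample − OD day 0)/(OD negative control − OD day 0). IC50 from non-linear regression of percent growth against concentration.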

[1] = molecular target: Epidermal growth factor receptor (Homo sapiens, UniProt P00533); assay: Inhibition of EGFR (unknown origin) using FAM-labeled peptide as substrate incubated for 10 mins followed by substrate addition and measured after 1 hr by mobility shift assay
Procedure, shortened: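 Mobility shift assay in 50 mM HEPES pH 7.5, 10 mM MgCl₂, 2 mM DTT, 0.0015% Brij35. Compound in 10-point DMSO dilution, run in duplicate. Enzyme preincubated with compound 10 min at room temperature. FAM-labeled peptide and ATP then added and reaction run at 28 °C for 1 h. Stopped with EDTA buffer; conversion turned into percent inhibition and fitted to a Hill equation for IC50.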

MCF7 = assay: Antiproliferative activity against human MCF7 cells assessed as reduction in cell viability incubated for 72 hrs by SRB assay; format: functional, cell-based; settings: MCF7, 72 h; procedure, shortened: as §1

Chain of Epidermal growth factor receptor (P00533 whole entry): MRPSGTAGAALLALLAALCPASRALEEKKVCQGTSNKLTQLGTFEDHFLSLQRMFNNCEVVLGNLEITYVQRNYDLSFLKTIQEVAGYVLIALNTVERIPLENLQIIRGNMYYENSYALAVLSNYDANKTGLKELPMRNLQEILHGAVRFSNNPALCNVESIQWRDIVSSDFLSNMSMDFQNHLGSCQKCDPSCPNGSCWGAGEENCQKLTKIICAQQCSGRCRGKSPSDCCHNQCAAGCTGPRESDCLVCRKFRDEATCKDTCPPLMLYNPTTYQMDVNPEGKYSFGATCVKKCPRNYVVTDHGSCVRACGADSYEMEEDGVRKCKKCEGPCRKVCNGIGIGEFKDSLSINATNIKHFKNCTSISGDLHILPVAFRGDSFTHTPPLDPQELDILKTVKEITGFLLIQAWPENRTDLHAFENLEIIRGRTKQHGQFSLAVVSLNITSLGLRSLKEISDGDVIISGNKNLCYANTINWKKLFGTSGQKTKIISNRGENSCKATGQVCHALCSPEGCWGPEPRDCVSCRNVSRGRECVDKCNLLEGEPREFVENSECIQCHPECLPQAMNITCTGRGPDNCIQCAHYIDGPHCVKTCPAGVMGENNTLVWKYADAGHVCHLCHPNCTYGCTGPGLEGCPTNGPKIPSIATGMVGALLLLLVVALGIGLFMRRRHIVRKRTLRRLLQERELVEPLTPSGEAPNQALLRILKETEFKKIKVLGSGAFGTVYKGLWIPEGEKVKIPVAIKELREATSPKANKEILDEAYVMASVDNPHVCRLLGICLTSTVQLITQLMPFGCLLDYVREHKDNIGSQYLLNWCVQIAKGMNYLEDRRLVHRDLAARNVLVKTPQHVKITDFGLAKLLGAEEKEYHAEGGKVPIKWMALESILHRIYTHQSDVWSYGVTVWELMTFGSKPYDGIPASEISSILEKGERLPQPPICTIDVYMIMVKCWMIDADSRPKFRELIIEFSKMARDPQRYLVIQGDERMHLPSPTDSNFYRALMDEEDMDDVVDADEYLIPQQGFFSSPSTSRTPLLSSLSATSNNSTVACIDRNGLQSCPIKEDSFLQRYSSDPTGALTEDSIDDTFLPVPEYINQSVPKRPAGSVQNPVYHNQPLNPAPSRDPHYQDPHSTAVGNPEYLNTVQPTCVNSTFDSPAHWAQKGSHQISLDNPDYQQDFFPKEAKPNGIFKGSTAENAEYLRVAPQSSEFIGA

Row | SMILES | IC50 (HCT-116) [µM] | IC50 (A549) [µM] | IC50 [1] [µM] | IC50 (MCF7) [µM]
1 | COc1ncc(-c2ccc3ncnc(Nc4cnn(CCO)c4)c3c2)cc1NS(C)(=O)=O | 1.49 | 8.22 | 2.52 | 0.77
2 | COc1ncc(-c2ccc3ncnc(Nc4ccc(OCCO)nc4)c3c2)cc1NS(=O)(=O)c1ccc(F)cc1F | 2.34 | 4.12 |  | 4.3
3 | COc1cc(Nc2ncnc3ccc(-c4cnc(OC)c(NS(=O)(=O)c5ccc(F)cc5F)c4)cc23)ccc1OCCO | 5.72 | 3.76 |  | 2.26
4 | COc1ncc(-c2ccc3ncnc(Nc4ccc(OCCO)cc4)c3c2)cc1NS(C)(=O)=O | 4.86 | 5.2 |  | 3.27
5 | COc1ncc(-c2ccc3ncnc(Nc4ccc(OCCO)c(Cl)c4)c3c2)cc1NS(=O)(=O)c1ccc(F)cc1F | 7.32 | 5.98 |  | 3.74
6 | COc1ncc(-c2ccc3ncnc(Nc4ccc(OCCO)nc4)c3c2)cc1NS(C)(=O)=O | 5.36 | 5.08 |  | 3.08
7 | COc1ncc(-c2ccc3ncnc(Nc4cnn(CC(=O)O)c4)c3c2)cc1NS(=O)(=O)c1ccc(F)cc1F | 1.54 | 5.2 |  | 0.7
8 | COc1ncc(-c2ccc3ncnc(Nc4ccc(OCCO)c(F)c4)c3c2)cc1NS(=O)(=O)c1ccc(F)cc1F | 9.16 | 6.64 |  | 4.82
9 | COc1ncc(-c2ccc3ncnc(Nc4cnn(CCCO)c4)c3c2)cc1NS(C)(=O)=O | 1.42 | 3.6 |  | 0.73
10 | CCCCS(=O)(=O)Nc1cc(-c2ccc3ncnc(Nc4ccc(OCCO)nc4)c3c2)cnc1OC | > 20 | 13.3 |  | > 20
11 | COc1ncc(-c2ccc3ncnc(Nc4ccc(OCCCO)nc4)c3c2)cc1NS(=O)(=O)c1ccc(F)cc1F | 3.68 | 9.36 |  | 6.12

The next compounds have a lower IC50 (HCT-116) than those just listed; values first:

Row | IC50 (HCT-116) [µM] | IC50 (A549) [µM] | IC50 [1] [µM] | IC50 (MCF7) [µM] | SMILES
12 | 1.06 | 2.69 |  | 1.65 | COc1ncc(-c2ccc3ncnc(Nc4ccc(OCCO)cc4)c3c2)cc1NS(=O)(=O)c1ccc(F)cc1F
13 | 1.26 | 4.28 |  | 0.67 | COC(=O)Cn1cc(Nc2ncnc3ccc(-c4cnc(OC)c(NS(=O)(=O)c5ccc(F)cc5F)c4)cc23)cn1
14 | 0.14 | 0.86 |  | 0.03 | COc1ncc(-c2ccc3nccc(-c4ccnnc4)c3c2)cc1NS(=O)(=O)c1ccc(F)cc1F [OMIPALISIB]
15 | 1.29 | 3.84 |  | 0.56 | COc1ncc(-c2ccc3ncnc(Nc4cnn(CCC(=O)O)c4)c3c2)cc1NS(=O)(=O)c1ccc(F)cc1F
16 | 0.97 | 2.99 |  | 0.49 | COC(=O)CCn1cc(Nc2ncnc3ccc(-c4cnc(OC)c(NS(=O)(=O)c5ccc(F)cc5F)c4)cc23)cn1
17 | 0.48 | 4.83 |  | 1.31 | COc1ncc(-c2ccc3ncnc(Nc4cnn(CCCO)c4)c3c2)cc1NS(=O)(=O)c1ccc(F)cc1F
